ChEMBL document CHEMBL4680136, “Synthesis and antitumor activities investigation of a C-nucleoside analogue of ribavirin” (Eur J Med Chem, 2020)
In brackets after ≈: the same amount, converted by molar mass.

Assays:
MDA-MB-435 [1] = experiment: Antiproliferative activity against human MDA-MB-435 cells assessed as reduction in cell growth at 100 uM incubated for 72 hrs by MTT assay relative to control; assay type: functional
[2] = Toxicity in Swiss mouse assessed as abnormal behavior at 5 to 100 mg/kg, ip observed after 24 hrs; assay type: organism-based; settings: in vivo, dose 5-100 mg/kg
Method in brief: (§1)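 Male 6-week-old Swiss mice were acclimatized 5-7 days and randomised into seven groups of 3. Six groups got a single i.p. injection at 5, 10, 25, 50, 75 or 100 mg/kg; controls were uninjected. Mice were monitored over the first 24 h, then daily for 7 days, recording mortality and behaviour.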

SK-OV-3 [3] = experiment: Antiproliferative activity against human SK-OV-3 cells assessed as reduction in cell growth incubated for 4 days by trypan blue exclusion assay; assay type: functional, cell-based; settings: SK-OV-3, 96 h
Method in brief: (§2)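 Ovarian lines grown in RPMI-1640 glutaMAX with 10% FBS, 5% CO2, 37°C. Cells seeded at 20 000 cells/well in 24-well plates and exposed to 0, 1, 10, 20, 30 or 50 μg/mL for 7 days. Viable cells were counted daily by trypan blue exclusion. At least three independent experiments in triplicate; mean ± standard deviation.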

IGROV-1 [4] = experiment: Antiproliferative activity against human IGROV-1 cells assessed as reduction in cell growth incubated for 4 days by trypan blue exclusion assay; assay type: functional, cell-based; settings: IGROV-1, 96 h; method in brief: as §2
[5] = Cytotoxicity against human MET5A cells assessed as effect on cell morphology at 20 ug/ml measured upto 7 days by laser scanning confocal microscopy; assay type: cell-based; settings: 168 h, time <=7 day, dose 20 µg/ml
Method in brief: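 Healthy mesothelial MeT-5A cells, treated or untreated, were followed over days 1, 3 and 7. Actin cytoskeleton was stained by immunofluorescence (green) and nuclei with DAPI. Morphology was examined by laser scanning confocal microscopy.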

B16-F10 [6] = experiment: Antiproliferative activity against mouse B16-F10 cells assessed as reduction in cell growth incubated for 72 hrs by MTT assay; assay type: functional, cell-based; settings: B16-F10, 72 h
[7] = Toxicity in Swiss mouse assessed as effect on behaviour at 5 to 100 mg/kg, ip observed after 7 days; assay type: organism-based; settings: in vivo, 168 h, dose 5-100 mg/kg, time 7 day; method in brief: as §1
DU-145 [8] = experiment: Antiproliferative activity against human DU-145 cells assessed as reduction in cell growth at 100 uM incubated for 72 hrs by MTT assay relative to control; assay type: functional
C6 [9] = experiment: Antiproliferative activity against rat C6 cells assessed as reduction in cell growth incubated for 72 hrs by MTT assay; assay type: functional, cell-based; settings: C6, 72 h
Caco-2 [10] = experiment: Antiproliferative activity against human CaCo-2 cells assessed as reduction in cell growth incubated for 72 hrs by MTT assay; assay type: functional, cell-based; settings: Caco-2, 72 h
A-431 [11] = experiment: Antiproliferative activity against human A-431 cells assessed as reduction in cell growth incubated for 72 hrs by MTT assay; assay type: functional, cell-based; settings: A-431, 72 h
Huh-7 [12] = experiment: Antiproliferative activity against human HuH-7 cells assessed as reduction in cell growth at 100 uM incubated for 72 hrs by MTT assay relative to control; assay type: functional
[13] = Toxicity in Swiss mouse assessed as death rate at 5 to 100 mg/kg, ip observed after 7 days; assay type: organism-based; settings: in vivo, dose 5-100 mg/kg, time 7 day, read-out: Activity
Method in brief: (§3)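 Male 6-week-old Swiss mice, acclimatized 5-7 days, randomized into seven groups of 3. Single intraperitoneal injection at 5, 10, 25, 50, 75 or 100 mg/kg; controls housed alike without injection. Mice were monitored over the first 24 h, then daily for 7 days, recording mortality and behaviour.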

A-431 [14] = experiment: Antiproliferative activity against human A-431 cells assessed as reduction in cell growth at 100 uM incubated for 72 hrs by MTT assay relative to control; assay type: functional
[15] = Toxicity in Swiss mouse assessed as death rate at 5 to 100 mg/kg, ip observed after 24 hrs; assay type: organism-based; settings: in vivo, dose 5-100 mg/kg, read-out: Activity; method in brief: as §3
[16] = Toxicity in Swiss mouse assessed as abnormal appearance at 5 to 100 mg/kg, ip observed after 24 hrs; assay type: organism-based; settings: in vivo, dose 5-100 mg/kg
[17] = Cytotoxicity against human MET5A cells assessed as effect on cell morphology at 50 ug/ml measured upto 7 days by laser scanning confocal microscopy; assay type: cell-based; settings: 168 h, time <=7 day, dose 50 µg/ml
Method in brief: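 MeT-5A mesothelial cells, untreated or treated up to 50 μg/mL, were stained for actin cytoskeleton by immunofluorescence with DAPI-counterstained nuclei. Morphology was examined by laser scanning confocal microscopy on days 1, 3 and 7.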

IGROV-1 [18] = experiment: Antiproliferative activity against human IGROV-1 cells assessed as reduction in cell growth incubated for 3 days by trypan blue exclusion assay; assay type: functional, cell-based; settings: IGROV-1, 72 h; method in brief: as §2
[19] = Toxicity in Swiss mouse assessed as effect on body weight at 5 to 100 mg/kg, ip observed after 7 days; assay type: organism-based; settings: in vivo, 168 h, dose 5-100 mg/kg, time 7 day
SNB-75 [20] = experiment: Antiproliferative activity against human SNB-75 cells assessed as reduction in cell growth incubated for 72 hrs by MTT assay; assay type: functional, cell-based; settings: SNB-75, 72 h
SK-OV-3 [21] = experiment: Antiproliferative activity against human SK-OV-3 cells assessed as reduction in cell growth incubated for 7 days by trypan blue exclusion assay; assay type: functional, cell-based; settings: SK-OV-3, 168 h; method in brief: as §2
SNB-75 [22] = experiment: Antiproliferative activity against human SNB-75 cells assessed as reduction in cell growth at 100 uM incubated for 72 hrs by MTT assay relative to control; assay type: functional
C6 [23] = experiment: Antiproliferative activity against rat C6 cells assessed as reduction in cell growth at 100 uM incubated for 72 hrs by MTT assay relative to control; assay type: functional
[24] = Toxicity in Swiss mouse assessed as effect on food consumption at 5 to 100 mg/kg, ip observed after 7 days; assay type: organism-based; settings: in vivo, 168 h, dose 5-100 mg/kg, time 7 day
MDA-MB-435 [25] = experiment: Antiproliferative activity against human MDA-MB-435 cells assessed as reduction in cell growth incubated for 72 hrs by MTT assay; assay type: functional, cell-based; settings: MDA-MB-435, 72 h
MDA-MB-231 [26] = experiment: Antiproliferative activity against human MDA-MB-231 cells assessed as reduction in cell growth at 100 uM incubated for 72 hrs by MTT assay relative to control; assay type: functional
Huh-7 [27] = experiment: Antiproliferative activity against human HuH-7 cells assessed as reduction in cell growth incubated for 72 hrs by MTT assay; assay type: functional, cell-based; settings: Huh-7, 72 h
[28] = Toxicity in Swiss mouse assessed as systemic signs at 5 to 100 mg/kg, ip observed after 7 days; assay type: organism-based; settings: in vivo, 168 h, dose 5-100 mg/kg, time 7 day
DU-145 [29] = experiment: Antiproliferative activity against human DU-145 cells assessed as reduction in cell growth incubated for 72 hrs by MTT assay; assay type: functional, cell-based; settings: DU-145, 72 h
Caco-2 [30] = experiment: Antiproliferative activity against human CaCo-2 cells assessed as reduction in cell growth at 100 uM incubated for 72 hrs by MTT assay relative to control; assay type: functional
SK-OV-3 [31] = experiment: Antiproliferative activity against human SK-OV-3 cells assessed as reduction in cell growth incubated for 3 days by trypan blue exclusion assay; assay type: functional, cell-based; settings: SK-OV-3, 72 h; method in brief: as §2
B16-F10 [32] = experiment: Antiproliferative activity against mouse B16-F10 cells assessed as reduction in cell growth at 100 uM incubated for 72 hrs by MTT assay relative to control; assay type: functional
MDA-MB-231 [33] = experiment: Antiproliferative activity against human MDA-MB-231 cells assessed as reduction in cell growth incubated for 72 hrs by MTT assay; assay type: functional, cell-based; settings: MDA-MB-231, 72 h
IGROV-1 [34] = experiment: Antiproliferative activity against human IGROV-1 cells assessed as reduction in cell growth incubated for 7 days by trypan blue exclusion assay; assay type: functional, cell-based; settings: IGROV-1, 168 h; method in brief: as §2

SMILES	inhibition at 100 µM (MDA-MB-435 [1]) [%]	IC50 (SK-OV-3 [3]) [µg/mL]	IC50 (IGROV-1 [4]) [µg/mL]	Activity [5]	IC50 (B16-F10 [6]) [µM]	inhibition at 100 µM (DU-145 [8]) [%]	IC50 (C6 [9]) [µM]	IC50 (Caco-2 [10]) [µM]	IC50 (A-431 [11]) [µM]	inhibition at 100 µM (Huh-7 [12]) [%]	inhibition at 100 µM (A-431 [14]) [%]	IC50 (IGROV-1 [18]) [µg/mL]	IC50 (SNB-75 [20]) [µM]	IC50 (SK-OV-3 [21]) [µg/mL]	inhibition at 100 µM (SNB-75 [22]) [%]	inhibition at 100 µM (C6 [23]) [%]	IC50 (MDA-MB-435 [25]) [µM]	inhibition at 100 µM (MDA-MB-231 [26]) [%]	IC50 (Huh-7 [27]) [µM]	IC50 (DU-145 [29]) [µM]	other results
NC(=O)c1n[nH]nc1[C@@H]1O[C@H](CO)[C@@H](O)[C@H]1O	80	25.5 (≈ 104 µM)	22.8 (≈ 93.4 µM)	Non-Toxic	1.52	85	2.15	8.05	0.58	60	80	23 (≈ 94.2 µM)	9.38	19 (≈ 77.8 µM)	70	85	1.9	80	22.2	2.14	Activity [2]: Non-Toxic; Activity [7]: Non-Toxic; mortality at 168 h [13]: 0%; mortality at 24 h [15]: 0%; Activity [16]: Non-Toxic; Activity [17]: Non-Toxic; Activity [19]: Non-Toxic; Activity [24]: Non-Toxic; Activity [28]: Non-Toxic; inhibition at 100 µM (Caco-2 [30]): 90%; IC50 (SK-OV-3 [31]): 24.5 µg/mL (≈ 100 µM); inhibition at 100 µM (B16-F10 [32]): 80%; IC50 (MDA-MB-231 [33]): 9.59 µM; IC50 (IGROV-1 [34]): 23.8 µg/mL (≈ 97.5 µM)
NC(=O)c1ncn([C@@H]2O[C@H](CO)[C@@H](O)[C@H]2O)n1 [RIBAVIRIN]	50	10 (≈ 40.9 µM)	21 (≈ 86 µM)	Non-Toxic	3.5	50	13.5	34.5	3.18	60	70	25 (≈ 102 µM)	18.5	10 (≈ 40.9 µM)	70	75	38.3	40	53.7	> 100	inhibition at 100 µM (Caco-2 [30]): 60%; IC50 (SK-OV-3 [31]): 9 µg/mL (≈ 36.9 µM); inhibition at 100 µM (B16-F10 [32]): 80%; IC50 (MDA-MB-231 [33]): > 100 µM; IC50 (IGROV-1 [34]): 16 µg/mL (≈ 65.5 µM)
